Measured values taken from ChEMBL document CHEMBL1144864, “Exploration of the bicyclo[3.3.1]nonane system as a template for the development of new ligands for the estrogen receptor” (Bioorg Med Chem Lett, 2003).

Legend:
[1] = biological target: Estrogen receptor beta (Homo sapiens) (UniProt Q92731); assay: Affinity for estrogen receptor beta (ER-beta) relative to estradiol
Outline: (§1)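 Competitive radiometric binding assay against ER alpha or ER beta. Values are reported as relative binding affinity (RBA), expressed as a percentage of the affinity of estradiol.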

[2] = biological target: T1, Estrogen receptor (Homo sapiens) (UniProt P03372); assay: Affinity for estrogen receptor alpha (ER-alpha) relative to estradiol; outline: as §1
T1 sequence (whole entry): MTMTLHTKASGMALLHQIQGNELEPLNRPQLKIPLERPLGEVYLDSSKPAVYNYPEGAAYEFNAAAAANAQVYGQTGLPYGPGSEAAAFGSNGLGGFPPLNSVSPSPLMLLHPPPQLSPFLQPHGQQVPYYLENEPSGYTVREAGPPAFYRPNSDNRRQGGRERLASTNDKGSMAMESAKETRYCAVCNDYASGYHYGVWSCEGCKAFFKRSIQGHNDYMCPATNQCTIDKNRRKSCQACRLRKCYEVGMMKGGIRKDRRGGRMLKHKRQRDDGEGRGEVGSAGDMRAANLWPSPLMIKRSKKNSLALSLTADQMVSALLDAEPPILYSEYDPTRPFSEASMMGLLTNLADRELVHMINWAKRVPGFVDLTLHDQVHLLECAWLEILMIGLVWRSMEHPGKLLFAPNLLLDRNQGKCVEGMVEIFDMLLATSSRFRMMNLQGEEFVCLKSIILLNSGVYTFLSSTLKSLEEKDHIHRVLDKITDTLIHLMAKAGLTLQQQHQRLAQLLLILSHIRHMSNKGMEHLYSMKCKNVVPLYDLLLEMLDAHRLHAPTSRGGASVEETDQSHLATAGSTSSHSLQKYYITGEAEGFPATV

[3] = biological target: Estrogen receptor (Homo sapiens) (UniProt Q92731+P03372); assay: Relative affinity for alpha and beta estrogen receptors; assay type: protein assay
Sequence of Estrogen receptor (Homo sapiens) (UniProt Q92731+P03372) (Q92731 whole entry, looked up, one chain of several): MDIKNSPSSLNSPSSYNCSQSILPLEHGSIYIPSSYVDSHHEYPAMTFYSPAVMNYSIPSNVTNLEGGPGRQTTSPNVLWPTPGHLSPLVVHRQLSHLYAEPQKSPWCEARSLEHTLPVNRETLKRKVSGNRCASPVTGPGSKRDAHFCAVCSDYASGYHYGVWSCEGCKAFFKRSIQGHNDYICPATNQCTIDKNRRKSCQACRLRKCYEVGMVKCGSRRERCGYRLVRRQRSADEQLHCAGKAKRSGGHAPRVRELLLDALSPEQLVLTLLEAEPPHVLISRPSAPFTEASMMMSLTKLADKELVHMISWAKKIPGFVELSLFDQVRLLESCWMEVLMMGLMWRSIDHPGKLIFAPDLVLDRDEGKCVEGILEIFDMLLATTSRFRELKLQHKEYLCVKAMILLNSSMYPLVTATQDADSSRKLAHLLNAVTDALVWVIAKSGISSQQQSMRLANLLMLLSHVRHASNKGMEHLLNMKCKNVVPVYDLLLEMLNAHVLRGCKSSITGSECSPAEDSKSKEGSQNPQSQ

[4] = biological target: T1, Estrogen receptor (Homo sapiens); assay: Binding affinity for Estrogen receptor alpha relative to estradiol; outline: as §1
[5] = biological target: Estrogen receptor beta (Homo sapiens) (UniProt Q92731); assay: Binding affinity for Estrogen receptor beta relative to estradiol; outline: as §1

Sequence of Estrogen receptor beta (Homo sapiens) (Q92731 whole entry): as the sequence (Q92731 whole entry, looked up, one chain of several) above

Row | relative binding affinity (RBA) [1] | relative binding affinity (RBA) [2] | Ratio [3] | relative binding affinity (RBA) [4] | relative binding affinity (RBA) [5] | SMILES
1 | 0.25 | 0.31 | 0.8 |  |  | Oc1ccc(C2(c3ccc(O)cc3)C3CCCC2CCC3)cc1
2 | 0.77 | 0.22 | 3.5 |  |  | Oc1ccc2c(c1)CC1CC2Cc2cc(O)ccc21
3 | 8.9 | 0.32 | 28 |  |  | CC1(c2ccc(O)cc2)C2CCCC1CCC2 (stereo not drawn)
4 | 0.021 | 0.006 | 3.5 |  |  | O=C1c2cc(O)ccc2C2CC1c1ccc(O)cc1C2=O
5 | 2.9 | 0.44 | 6.6 |  |  | Oc1ccc(C2CCC3CC2CCC3c2ccc(O)cc2)cc1 (stereo not drawn)
6 | 0.072 | 0.033 | 2 |  |  | Oc1ccc2c(c1)C1Cc3ccc(O)cc3C(C2)C1
7 | 1.33 | 0.13 | 10 |  |  | Oc1ccc(C2C3CCCC2CCC3)cc1 (stereo not drawn)
8 | 0.011 | 0.004 | 2.7 |  |  | C[C@@H]1c2cc(O)ccc2C2CC1c1ccc(O)cc1[C@H]2C
9 | 0.022 | 0.005 | 4.4 |  |  | O=C1c2ccc(O)cc2C2CC1c1cc(O)ccc1C2=O
10 |  |  |  | 68 | 334 | CC(=O)Oc1ccc(C(=C2CCCCC2)c2ccc(OC(C)=O)cc2)cc1
11 | 0.025 | 0.007 | 3.6 |  |  | C[C@@H]1c2ccc(O)cc2C2CC1c1cc(O)ccc1[C@H]2C
12 | 1.81 | 0.39 | 4.6 |  |  | Oc1ccc(C2=CCC3CCCC2C3)cc1 (stereo not drawn)
13 | 4.58 | 1.71 | 2.7 |  |  | CC(=C1C2CCCC1CCC2)c1ccc(O)cc1
14 | < 0.005 | < 0.005 |  |  |  | Oc1ccc2c(c1)CN1CN2Cc2cc(O)ccc21
15 | 301 | 513 | 0.59 |  |  | Oc1ccc(C(=C2C3CCCC2CCC3)c2ccc(O)cc2)cc1
